≈ marks a conversion by molar mass, not a printed value. Bounds are passed on as bounds.

For series [1], the target named is Voltage-gated L-type calcium channel (Rattus norvegicus, UniProt P22002+Q02485+P27732). As to the kind of experiment: Inhibition of voltage-dependent L-type calcium channel in rat thoracic aorta ring assessed as effect on high K+ induced contraction by Magnus method. The format is tissue-based.
The nature of series [2]: Inhibition of voltage-dependent N-type calcium channel in human IMR32 cells assessed as effect on calcium influx. In kind it is cell-based. The conditions noted are these: IMR-32.
Series [3] in a line: Aqueous solubility of the compound. The conditions noted are these: buffer. In kind it is physicochemical. Put shortly: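 Aqueous suspension left overnight, centrifuged at 10,000 rpm for 5 min; supernatant diluted and quantified by HPLC.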
Series [4] in a line: Distribution coefficient, log D of the compound. In kind it is physicochemical. To be noted: octanol/water. Put shortly: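 Calculated logD at pH 7.4 (PrologD).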
Another series is filed under the species Rattus norvegicus. As to the kind of experiment: Inhibition of voltage-dependent N-type calcium channel in rat superior cervical ganglion neurons assessed as effect on Ba2+ current at holding potential of -60 mV at 10 uM by electrophysiology. In kind it is tissue-based.

For the compound `CCC1=C(C(=O)OC/C=C/c2ccccc2)C(c2cccc(Cl)c2)C(C(=O)O)=C(C)N1` (stereo unspecified), the values for the IC50 in series [1] and in series [2] were 7 nM and 810 nM, respectively.

Take `COC(OC)C1=C(C(=O)OC/C=C/c2ccc(F)cc2)C(c2cccc(Cl)c2)C(C(=O)O)=C(C)N1` (stereo unspecified): the IC50 (usually the concentration at which inhibition is half-maximal) came to 2000 nM in series [1] and 1800 nM in series [2].

For the compound `COc1cccc(/C=C/COC(=O)C2=C(C(OC)OC)NC(C)=C(C(=O)O)C2c2cccc(Cl)c2)c1` (stereo unspecified), the IC50 in series [1] was found to be 4400 nM; in series [2], 3000 nM.

As to `COc1ccccc1/C=C/COC(=O)C1=C(C(OC)OC)NC(C)=C(C(=O)O)C1c1cccc(Cl)c1` (stereo unspecified), the solubility (as a rule, the concentration that dissolves in the medium under given conditions) in series [3] is 10.2 mg/mL (≈ 19.8 mM). Besides, the figures for the IC50 in series [1] and in series [2] were 5900 nM and 2500 nM, respectively. Also, the logD (usually the decadic logarithm of the distribution of all forms, ionised or not, between an organic phase and buffer at a given pH) in series [4] was found to be 1.2.

As for `COCCOC(=O)C1=C(C)NC(C)=C(C(=O)OC/C=C/c2ccccc2)C1c1cccc([N+](=O)[O-])c1` (stereo unspecified) [CILNIDIPINE], the IC50 in series [2] turned out to be 1600 nM.

Turning to `CC1=C(C(=O)O)C(c2cccc(Cl)c2)C(C(=O)OC/C=C/c2ccccc2)=C(C#N)N1` (stereo unspecified), the figures for the IC50 in series [1] and in series [2] were 2000 nM and 5800 nM, respectively.

Take `COC(OC)C1=C(C(=O)OC/C=C/c2ccccc2Cl)C(c2cccc(Cl)c2)C(C(=O)O)=C(C)N1` (stereo unspecified): the IC50 in series [1] is 700 nM; in series [2] it was 1800 nM.

As to `CC1=C(C(=O)O)C(c2cccc([N+](=O)[O-])c2)C(C(=O)OC/C=C/c2ccccc2)=C(C)N1` (stereo unspecified), the IC50 in series [2] is 3500 nM.

Turning to `COC(OC)C1=C(C(=O)OC/C=C/c2ccc(Cl)cc2)C(c2cccc(Cl)c2)C(C(=O)O)=C(C)N1` (stereo unspecified), the values for the IC50 in series [1] and in series [2] were 1400 nM and 1700 nM, respectively.

For `COC(OC)C1=C(C(=O)OC/C=C/c2ccc(C(F)(F)F)cc2)C(c2cccc(Cl)c2)C(C(=O)O)=C(C)N1` (stereo unspecified), the IC50 in series [1] was found to be 3200 nM; in series [2], 2000 nM.

Take `COC(OC)C1=C(C(=O)OC/C=C/c2cccc(Cl)c2)C(c2cccc(Cl)c2)C(C(=O)O)=C(C)N1` (stereo unspecified): the IC50 in series [1] came out at 1000 nM; in series [2] it was 1400 nM.

Compound `COC(OC)C1=C(C(=O)OC/C=C/c2ccccc2)C(c2cccc(Cl)c2)C(C(=O)O)=C(C)N1` (stereo unspecified) gave a solubility in series [3] of over 15 mg/mL. Moreover, the IC50 in series [1] amounted to 8100 nM; in series [2], 3000 nM. The compound further showed a logD in series [4] of 1.29. The inhibition (usually the relative decrease from the control value, in per cent) in the series filed under Rattus norvegicus was 85%.

As for `COc1ccc(/C=C/COC(=O)C2=C(C(OC)OC)NC(C)=C(C(=O)O)C2c2cccc(Cl)c2)cc1` (stereo unspecified), the values for the IC50 in series [1] and in series [2] were 540 nM and 2100 nM, respectively.

`CC1=C(C(=O)O)C(c2cccc(Cl)c2)C(C(=O)OCCC(c2ccccc2)c2ccccc2)=C(C(F)(F)F)N1` (stereo unspecified) returned a solubility in series [3] of 3.5 mg/mL (≈ 6.3 mM). In series [2], the IC50 was 1700 nM. In series [4], this compound showed a log distribution coefficient (logD) of 3.51.

`COC(OC)C1=C(C(=O)O)C(c2cccc(Cl)c2)C(C(=O)OC/C=C/c2ccccc2)=C(C)N1` (stereo unspecified): the figures for the IC50 in series [1] and in series [2] were 1300 nM and 3900 nM, respectively.

As for `CN[C@@H](CC(C)C)C(=O)NCCCC(c1ccc(F)cc1)c1ccc(F)cc1`, the inhibition in the series filed under Rattus norvegicus was 83%.

With `CC1=NC(C)=C(C(=O)O)C(c2cccc(Cl)c2)/C1=C(\O)OC/C=C/c1ccccc1` (stereo unspecified), in series [2], the IC50 was determined as 1000 nM.

Values taken from ChEMBL document CHEMBL1157350, “The structure-activity relationship study on 2-, 5-, and 6-position of the water soluble 1,4-dihydropyridine derivatives blocking N-type calcium channels” (Bioorg Med Chem Lett, 2008).
